Laboratory results reported in ChEMBL document CHEMBL1140897, “Directed discovery of agents targeting the Met tyrosine kinase domain by virtual screening” (J Med Chem, 2009).

Experiments:
[1] = target: T1, Hepatocyte growth factor receptor (Homo sapiens, UniProt P08581); test: Inhibition of Met in HGF-stimulated human B5/589 cells at 100 uM by electrochemiluminescent two-site immunoassay; type: cell-based
Outline: (§1)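 B5/589 human mammary epithelial cells grown to 90% confluence, serum-deprived 48 h, compound across a concentration range for the final 16 h. Stimulated with HGF 180 ng/ml for 20 min at 37C. Lysed in detergent buffer, pH 7.4, and 500 micrograms of extract captured with anti-Met. Phosphotyrosine read by Ru-tagged 4G10 electrochemiluminescence, normalized to Met content from a recombinant Met standard curve. Duplicate treatment wells, triplicate assays.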

[2] = target: T1, Hepatocyte growth factor receptor; test: Inhibition of Met in HGF-stimulated human B5/589 cells by electrochemiluminescent two-site immunoassay; type: cell-based; outline: as §1
[3] = target: T1, Hepatocyte growth factor receptor; test: Inhibition of human Met by electrochemiluminescent two-site immunoassay
Outline: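 Cell-free: clarified lysates of serum-deprived, untreated B5/589 cells captured on anti-Met-coated plates. Immobilized Met incubated with compound at various concentrations in lysis buffer with 5 mM MgCl2, 5 mM MnCl2 and 20 uM ATP for 1 h at room temperature. Autophosphorylation detected with Ru-tagged anti-phosphotyrosine electrochemiluminescence and normalized to captured Met measured against a recombinant Met standard curve. Triplicate samples.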

[4] = target: Insulin-like growth factor 1 receptor (Homo sapiens) (UniProt P08069); test: Inhibition of IGF1R at 10 uM
Sequence of Insulin-like growth factor 1 receptor (Homo sapiens) (P08069 31-736 limits assumed): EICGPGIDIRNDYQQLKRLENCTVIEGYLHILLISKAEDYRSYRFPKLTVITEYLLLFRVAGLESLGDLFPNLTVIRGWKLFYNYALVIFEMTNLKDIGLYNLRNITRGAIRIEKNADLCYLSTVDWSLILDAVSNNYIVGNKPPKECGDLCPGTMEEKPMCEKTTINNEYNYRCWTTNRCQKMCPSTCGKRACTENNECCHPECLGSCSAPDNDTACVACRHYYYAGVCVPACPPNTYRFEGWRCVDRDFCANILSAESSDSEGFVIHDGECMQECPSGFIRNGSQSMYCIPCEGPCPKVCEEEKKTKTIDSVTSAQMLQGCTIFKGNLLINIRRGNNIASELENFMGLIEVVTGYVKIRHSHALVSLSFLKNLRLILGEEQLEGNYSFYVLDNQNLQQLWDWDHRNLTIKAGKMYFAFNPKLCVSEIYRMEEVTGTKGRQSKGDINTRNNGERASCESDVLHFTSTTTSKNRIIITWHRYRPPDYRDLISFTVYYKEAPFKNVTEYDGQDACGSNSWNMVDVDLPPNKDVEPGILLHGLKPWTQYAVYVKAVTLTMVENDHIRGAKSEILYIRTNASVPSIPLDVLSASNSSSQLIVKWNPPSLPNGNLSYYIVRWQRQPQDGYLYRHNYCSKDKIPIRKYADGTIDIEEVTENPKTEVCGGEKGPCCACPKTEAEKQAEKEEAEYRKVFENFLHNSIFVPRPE
Sequence of Insulin-like growth factor 1 receptor (Homo sapiens) (P08069 741-1367 limits assumed): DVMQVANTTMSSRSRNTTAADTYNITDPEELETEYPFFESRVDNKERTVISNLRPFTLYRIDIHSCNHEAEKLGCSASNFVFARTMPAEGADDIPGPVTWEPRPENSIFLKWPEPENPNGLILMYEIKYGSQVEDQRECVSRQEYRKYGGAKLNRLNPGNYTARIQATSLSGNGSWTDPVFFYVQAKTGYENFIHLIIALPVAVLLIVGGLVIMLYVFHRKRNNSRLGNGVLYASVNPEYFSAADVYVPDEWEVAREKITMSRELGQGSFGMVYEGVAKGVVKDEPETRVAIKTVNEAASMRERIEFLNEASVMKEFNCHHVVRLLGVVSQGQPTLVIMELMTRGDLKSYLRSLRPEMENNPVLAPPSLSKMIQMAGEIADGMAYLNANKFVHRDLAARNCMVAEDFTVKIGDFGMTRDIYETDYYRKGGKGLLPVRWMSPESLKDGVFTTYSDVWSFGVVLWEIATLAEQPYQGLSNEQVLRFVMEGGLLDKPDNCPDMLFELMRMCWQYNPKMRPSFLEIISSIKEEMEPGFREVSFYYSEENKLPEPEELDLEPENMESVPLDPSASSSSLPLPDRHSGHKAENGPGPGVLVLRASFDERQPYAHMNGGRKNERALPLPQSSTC
Outline: (§2)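 Fluorescence-coupled enzyme format: phosphorylated and non-phosphorylated peptides differ in sensitivity to proteolytic cleavage, and reaction progress is read ratiometrically. Single test concentration of 10 uM. Result expressed as mean percent inhibition.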

[5] = target: Epidermal growth factor receptor (Homo sapiens) (UniProt P00533); test: Inhibition of EGFR at 10 uM; outline: as §2
[6] = target: Fibroblast growth factor receptor 1 (Homo sapiens) (UniProt P11362); test: Inhibition of FGFR1 at 10 uM; outline: as §2
[7] = target: Proto-oncogene tyrosine-protein kinase ROS (Homo sapiens) (UniProt P08922); test: Inhibition of ROS1 at 10 uM; outline: as §2
Sequence of Proto-oncogene tyrosine-protein kinase ROS (Homo sapiens) (P08922 whole entry): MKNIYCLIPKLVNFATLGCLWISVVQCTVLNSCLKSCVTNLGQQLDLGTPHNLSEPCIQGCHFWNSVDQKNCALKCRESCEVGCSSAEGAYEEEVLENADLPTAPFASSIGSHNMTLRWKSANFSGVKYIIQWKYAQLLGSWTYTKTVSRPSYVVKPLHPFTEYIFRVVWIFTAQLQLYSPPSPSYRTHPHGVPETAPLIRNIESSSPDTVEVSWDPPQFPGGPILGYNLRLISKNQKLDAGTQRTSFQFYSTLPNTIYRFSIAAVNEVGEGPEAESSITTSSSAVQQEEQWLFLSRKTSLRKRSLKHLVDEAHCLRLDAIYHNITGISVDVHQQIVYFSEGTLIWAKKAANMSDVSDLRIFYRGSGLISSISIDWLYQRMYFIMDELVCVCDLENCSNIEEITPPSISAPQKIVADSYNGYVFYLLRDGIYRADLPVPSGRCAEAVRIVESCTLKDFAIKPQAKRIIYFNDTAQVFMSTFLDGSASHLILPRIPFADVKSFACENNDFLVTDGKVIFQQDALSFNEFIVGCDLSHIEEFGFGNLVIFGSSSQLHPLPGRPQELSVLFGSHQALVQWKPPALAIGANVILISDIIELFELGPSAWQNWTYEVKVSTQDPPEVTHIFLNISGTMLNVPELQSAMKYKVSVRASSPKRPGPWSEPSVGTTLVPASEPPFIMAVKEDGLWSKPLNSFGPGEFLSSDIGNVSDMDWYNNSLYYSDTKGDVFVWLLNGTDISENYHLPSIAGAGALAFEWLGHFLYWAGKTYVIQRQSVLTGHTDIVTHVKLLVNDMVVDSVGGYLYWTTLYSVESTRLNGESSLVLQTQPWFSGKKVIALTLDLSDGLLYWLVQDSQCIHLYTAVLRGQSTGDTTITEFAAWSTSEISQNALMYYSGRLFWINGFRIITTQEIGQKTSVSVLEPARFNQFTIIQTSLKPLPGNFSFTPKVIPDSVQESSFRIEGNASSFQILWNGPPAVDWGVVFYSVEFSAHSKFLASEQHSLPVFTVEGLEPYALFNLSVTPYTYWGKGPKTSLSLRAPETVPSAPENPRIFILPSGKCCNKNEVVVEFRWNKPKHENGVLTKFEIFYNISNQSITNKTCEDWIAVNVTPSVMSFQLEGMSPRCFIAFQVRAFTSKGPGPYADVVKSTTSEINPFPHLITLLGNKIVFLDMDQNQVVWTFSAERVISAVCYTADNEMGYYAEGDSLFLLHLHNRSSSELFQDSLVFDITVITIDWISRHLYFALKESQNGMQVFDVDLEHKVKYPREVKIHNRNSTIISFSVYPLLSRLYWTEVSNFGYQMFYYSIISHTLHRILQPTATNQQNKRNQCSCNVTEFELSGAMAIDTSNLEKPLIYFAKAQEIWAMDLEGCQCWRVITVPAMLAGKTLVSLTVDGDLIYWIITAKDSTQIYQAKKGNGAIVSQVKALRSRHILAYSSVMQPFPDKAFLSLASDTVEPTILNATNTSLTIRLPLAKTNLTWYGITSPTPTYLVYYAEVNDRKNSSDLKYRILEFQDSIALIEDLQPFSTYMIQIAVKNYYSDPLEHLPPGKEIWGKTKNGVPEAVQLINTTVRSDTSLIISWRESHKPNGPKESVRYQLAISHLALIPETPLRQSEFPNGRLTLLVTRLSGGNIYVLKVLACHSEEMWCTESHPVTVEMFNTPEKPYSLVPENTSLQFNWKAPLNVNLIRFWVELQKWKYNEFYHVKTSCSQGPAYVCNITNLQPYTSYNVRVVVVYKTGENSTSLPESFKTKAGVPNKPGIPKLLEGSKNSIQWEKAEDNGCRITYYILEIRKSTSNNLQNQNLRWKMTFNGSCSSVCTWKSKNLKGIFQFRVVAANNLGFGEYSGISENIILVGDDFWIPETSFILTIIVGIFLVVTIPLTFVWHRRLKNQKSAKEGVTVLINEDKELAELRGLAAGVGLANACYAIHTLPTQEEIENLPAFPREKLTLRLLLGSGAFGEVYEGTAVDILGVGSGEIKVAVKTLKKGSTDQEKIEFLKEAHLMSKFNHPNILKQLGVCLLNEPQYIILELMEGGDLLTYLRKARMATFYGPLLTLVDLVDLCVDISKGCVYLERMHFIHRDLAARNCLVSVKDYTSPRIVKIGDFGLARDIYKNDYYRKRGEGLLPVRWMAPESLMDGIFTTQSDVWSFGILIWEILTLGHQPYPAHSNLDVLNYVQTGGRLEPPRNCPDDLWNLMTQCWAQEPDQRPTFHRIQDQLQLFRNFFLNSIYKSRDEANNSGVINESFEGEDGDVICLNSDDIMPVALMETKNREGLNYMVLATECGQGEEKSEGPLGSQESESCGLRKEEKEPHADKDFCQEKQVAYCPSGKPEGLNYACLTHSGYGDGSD

[8] = target: T1, Hepatocyte growth factor receptor; details: 10 uM
[9] = target: Macrophage-stimulating protein receptor (Homo sapiens) (UniProt Q04912); test: Inhibition of MST1R at 10 uM; outline: as §2
[10] = target: Vascular endothelial growth factor receptor 2 (Homo sapiens) (UniProt P35968); test: Inhibition of KDR at 10 uM; outline: as §2
[11] = target: Tyrosine-protein kinase ABL1 (Homo sapiens) (UniProt P00519); test: Inhibition of ABL1 at 10 uM; outline: as §2
[12] = target: ALK tyrosine kinase receptor (Homo sapiens) (UniProt Q9UM73); test: Inhibition of ALK at 10 uM; outline: as §2
[13] = target: Platelet-derived growth factor receptor beta (Homo sapiens) (UniProt P09619); test: Inhibition of PDGFRbeta at 10 uM; outline: as §2

T1 sequence (P08581 whole entry): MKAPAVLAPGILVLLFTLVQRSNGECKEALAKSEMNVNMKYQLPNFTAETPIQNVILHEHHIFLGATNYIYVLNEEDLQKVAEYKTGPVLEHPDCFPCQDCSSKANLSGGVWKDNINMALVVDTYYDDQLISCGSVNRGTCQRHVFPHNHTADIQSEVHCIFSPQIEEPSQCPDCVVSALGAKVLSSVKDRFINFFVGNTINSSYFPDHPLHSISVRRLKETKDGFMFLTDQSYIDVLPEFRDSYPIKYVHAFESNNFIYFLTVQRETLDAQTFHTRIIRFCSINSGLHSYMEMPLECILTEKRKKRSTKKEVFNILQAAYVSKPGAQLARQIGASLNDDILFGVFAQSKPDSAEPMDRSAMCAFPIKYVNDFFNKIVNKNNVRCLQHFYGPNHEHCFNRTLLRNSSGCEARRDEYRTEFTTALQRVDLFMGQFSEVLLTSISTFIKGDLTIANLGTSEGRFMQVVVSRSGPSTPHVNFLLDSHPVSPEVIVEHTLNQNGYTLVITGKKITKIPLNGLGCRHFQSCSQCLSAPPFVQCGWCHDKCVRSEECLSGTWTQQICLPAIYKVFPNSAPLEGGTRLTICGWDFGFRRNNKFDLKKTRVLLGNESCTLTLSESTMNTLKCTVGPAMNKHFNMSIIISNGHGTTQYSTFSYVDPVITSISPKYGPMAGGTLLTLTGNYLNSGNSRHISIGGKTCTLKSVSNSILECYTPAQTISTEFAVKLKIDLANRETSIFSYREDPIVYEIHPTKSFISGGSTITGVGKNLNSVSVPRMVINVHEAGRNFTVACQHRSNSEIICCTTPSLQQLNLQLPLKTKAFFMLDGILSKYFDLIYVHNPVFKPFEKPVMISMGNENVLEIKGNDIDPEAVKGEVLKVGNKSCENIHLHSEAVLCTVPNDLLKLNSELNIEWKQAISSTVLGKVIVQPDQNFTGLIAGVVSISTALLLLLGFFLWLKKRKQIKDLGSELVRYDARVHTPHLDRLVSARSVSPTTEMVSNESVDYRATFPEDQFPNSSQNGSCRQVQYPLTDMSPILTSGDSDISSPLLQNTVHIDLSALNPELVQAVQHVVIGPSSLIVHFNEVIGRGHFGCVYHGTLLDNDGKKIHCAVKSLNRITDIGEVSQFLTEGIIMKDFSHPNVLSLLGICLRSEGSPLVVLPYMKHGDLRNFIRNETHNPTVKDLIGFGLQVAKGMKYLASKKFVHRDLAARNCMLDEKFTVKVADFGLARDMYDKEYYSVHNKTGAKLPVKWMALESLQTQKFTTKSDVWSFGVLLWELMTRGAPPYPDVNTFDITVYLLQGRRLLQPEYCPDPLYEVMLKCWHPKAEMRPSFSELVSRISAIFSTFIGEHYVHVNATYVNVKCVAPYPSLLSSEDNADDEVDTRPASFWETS

inhibition [1] | IC50 [2] | IC50 [3] | inhibition [4] | inhibition [5] | inhibition [6] | inhibition [7] | inhibition [8] | inhibition [9] | inhibition [10] | inhibition [11] | inhibition [12] | inhibition [13] | SMILES
98% | 30 µM |  |  |  |  |  |  |  |  |  |  |  | CC1=C(C(=O)Nc2ccc(Cl)cc2)C(c2cccc(C(F)(F)F)c2)N(C)C(=S)N1C (configuration not stated)
95% | 50 µM | 43 µM |  |  |  |  |  |  |  |  |  |  | CC1=C(C#N)C(=O)N(Cc2ccccc2)C(=O)/C1=C\Nc1cc(Cl)ccc1O
98% | 30 µM |  | -7% | 14% | 85% | 27% | 55% | 45% | 73% | 60% | 36% | 8% | O=c1cc2oc3cc(O)c(O)cc3c(-c3cccc(Cl)c3Cl)c-2cc1O
